# Tests used:
# PK study in mice = format: in vivo; conditions: male, ICR, mouse, plasma, po, 3 mg/kg
# PK study in rats = format: in vivo; conditions: male, Sprague Dawley, rat, plasma, po, 3 mg/kg
# IKZF2 [1] = biological target: T1, IKZF2 (Homo sapiens, UniProt Q96SW2+Q9UKS7); test: IKZF2 HiBiT degradation assay in HEK293 cells; format: cell-based; conditions: for Dmax: HEK293, read-out: IKZF2 degradation Dmax
# SALL4 = SALL4 (Homo sapiens, UniProt Q9UJQ4); test: SALL4 HiBiT degradation assay in HEK293 cells; format: cell-based
# Chain of SALL4 (Q96SW2 whole entry partner): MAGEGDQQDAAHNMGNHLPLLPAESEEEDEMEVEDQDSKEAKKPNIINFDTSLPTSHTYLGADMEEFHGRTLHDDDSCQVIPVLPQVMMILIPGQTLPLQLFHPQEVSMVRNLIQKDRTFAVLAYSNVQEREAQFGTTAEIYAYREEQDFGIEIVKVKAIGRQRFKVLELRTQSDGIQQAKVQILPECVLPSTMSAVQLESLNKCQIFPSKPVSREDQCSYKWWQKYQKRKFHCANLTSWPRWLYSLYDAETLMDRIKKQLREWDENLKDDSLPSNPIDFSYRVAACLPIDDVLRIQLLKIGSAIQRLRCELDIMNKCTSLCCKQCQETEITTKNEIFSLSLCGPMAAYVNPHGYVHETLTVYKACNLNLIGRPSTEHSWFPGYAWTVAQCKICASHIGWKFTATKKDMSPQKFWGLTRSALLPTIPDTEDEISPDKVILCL
# Chain of SALL4 (Q16531 whole entry partner): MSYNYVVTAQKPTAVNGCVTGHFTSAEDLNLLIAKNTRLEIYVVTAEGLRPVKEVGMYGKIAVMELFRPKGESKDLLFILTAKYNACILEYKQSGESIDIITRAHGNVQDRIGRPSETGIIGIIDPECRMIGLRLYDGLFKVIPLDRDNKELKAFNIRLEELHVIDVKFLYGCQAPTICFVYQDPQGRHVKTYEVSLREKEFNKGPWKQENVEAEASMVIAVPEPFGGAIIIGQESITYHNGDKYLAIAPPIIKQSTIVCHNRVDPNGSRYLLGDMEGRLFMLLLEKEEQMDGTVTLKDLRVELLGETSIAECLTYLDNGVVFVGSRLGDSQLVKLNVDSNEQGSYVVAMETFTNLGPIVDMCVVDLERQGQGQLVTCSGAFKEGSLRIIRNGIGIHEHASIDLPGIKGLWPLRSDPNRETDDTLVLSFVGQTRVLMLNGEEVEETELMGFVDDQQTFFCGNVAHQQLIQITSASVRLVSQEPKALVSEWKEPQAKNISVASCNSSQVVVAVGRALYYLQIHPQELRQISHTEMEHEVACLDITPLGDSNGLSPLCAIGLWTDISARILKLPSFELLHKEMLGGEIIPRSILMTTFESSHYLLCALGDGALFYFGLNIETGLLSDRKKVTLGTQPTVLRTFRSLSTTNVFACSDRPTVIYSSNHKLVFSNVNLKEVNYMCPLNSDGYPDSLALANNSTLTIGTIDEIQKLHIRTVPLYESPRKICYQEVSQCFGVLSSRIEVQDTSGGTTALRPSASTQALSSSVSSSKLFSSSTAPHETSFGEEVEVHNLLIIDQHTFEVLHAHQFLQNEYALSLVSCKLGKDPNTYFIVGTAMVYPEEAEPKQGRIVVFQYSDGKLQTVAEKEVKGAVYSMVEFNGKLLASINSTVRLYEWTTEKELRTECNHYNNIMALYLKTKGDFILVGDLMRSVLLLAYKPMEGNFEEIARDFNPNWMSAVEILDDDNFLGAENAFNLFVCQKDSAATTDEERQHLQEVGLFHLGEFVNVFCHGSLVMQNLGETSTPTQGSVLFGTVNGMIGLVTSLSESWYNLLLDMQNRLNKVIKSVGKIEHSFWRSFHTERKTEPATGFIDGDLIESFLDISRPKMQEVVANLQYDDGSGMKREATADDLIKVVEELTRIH
# Chain of SALL4 (Q9UJQ4 whole entry): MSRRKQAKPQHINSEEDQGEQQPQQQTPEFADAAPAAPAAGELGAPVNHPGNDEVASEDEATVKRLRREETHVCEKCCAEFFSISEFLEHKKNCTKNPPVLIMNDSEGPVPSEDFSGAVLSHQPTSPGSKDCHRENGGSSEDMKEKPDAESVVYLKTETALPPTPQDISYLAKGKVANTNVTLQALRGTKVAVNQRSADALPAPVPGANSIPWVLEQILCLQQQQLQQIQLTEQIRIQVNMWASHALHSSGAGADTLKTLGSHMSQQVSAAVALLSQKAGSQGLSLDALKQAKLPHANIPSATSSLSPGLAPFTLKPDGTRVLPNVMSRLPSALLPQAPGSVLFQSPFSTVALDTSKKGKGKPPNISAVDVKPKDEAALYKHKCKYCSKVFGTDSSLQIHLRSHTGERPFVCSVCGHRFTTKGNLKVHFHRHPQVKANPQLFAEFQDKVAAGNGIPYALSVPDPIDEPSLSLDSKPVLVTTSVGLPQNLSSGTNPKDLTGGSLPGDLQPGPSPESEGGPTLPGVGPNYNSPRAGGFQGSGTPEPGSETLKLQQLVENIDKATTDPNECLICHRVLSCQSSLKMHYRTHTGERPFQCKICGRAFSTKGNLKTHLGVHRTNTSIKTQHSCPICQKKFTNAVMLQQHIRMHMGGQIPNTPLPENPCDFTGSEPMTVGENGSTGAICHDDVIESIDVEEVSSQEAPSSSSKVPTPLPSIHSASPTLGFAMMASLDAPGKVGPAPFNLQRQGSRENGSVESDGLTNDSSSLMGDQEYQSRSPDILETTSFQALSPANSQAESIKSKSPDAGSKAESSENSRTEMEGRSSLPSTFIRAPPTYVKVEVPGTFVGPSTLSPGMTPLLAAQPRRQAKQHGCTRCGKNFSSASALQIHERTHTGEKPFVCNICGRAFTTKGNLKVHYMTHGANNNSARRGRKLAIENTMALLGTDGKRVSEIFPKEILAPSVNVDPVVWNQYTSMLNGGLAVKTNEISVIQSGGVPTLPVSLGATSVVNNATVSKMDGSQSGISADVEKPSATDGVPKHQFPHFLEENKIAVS
# Summary of the method: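 Each HiBiT-tagged target construct was integrated into the FRT site by the FLP-IN system, and integration was checked by lytic HiBiT detection. Cells got test compound at 0.017 nM to 10 µM, with DMSO as vehicle control, for 6 h. HiBiT signal was then read by lytic luminescence detection. DC50 and Dmax came from a four-parameter dose-response fit.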
# hERG channel = hERG channel (Homo sapiens, UniProt Q12809); test: hERG channel inhibition, manual patch-clamp; format: cell-based
# Chain of hERG channel (Q12809 whole entry): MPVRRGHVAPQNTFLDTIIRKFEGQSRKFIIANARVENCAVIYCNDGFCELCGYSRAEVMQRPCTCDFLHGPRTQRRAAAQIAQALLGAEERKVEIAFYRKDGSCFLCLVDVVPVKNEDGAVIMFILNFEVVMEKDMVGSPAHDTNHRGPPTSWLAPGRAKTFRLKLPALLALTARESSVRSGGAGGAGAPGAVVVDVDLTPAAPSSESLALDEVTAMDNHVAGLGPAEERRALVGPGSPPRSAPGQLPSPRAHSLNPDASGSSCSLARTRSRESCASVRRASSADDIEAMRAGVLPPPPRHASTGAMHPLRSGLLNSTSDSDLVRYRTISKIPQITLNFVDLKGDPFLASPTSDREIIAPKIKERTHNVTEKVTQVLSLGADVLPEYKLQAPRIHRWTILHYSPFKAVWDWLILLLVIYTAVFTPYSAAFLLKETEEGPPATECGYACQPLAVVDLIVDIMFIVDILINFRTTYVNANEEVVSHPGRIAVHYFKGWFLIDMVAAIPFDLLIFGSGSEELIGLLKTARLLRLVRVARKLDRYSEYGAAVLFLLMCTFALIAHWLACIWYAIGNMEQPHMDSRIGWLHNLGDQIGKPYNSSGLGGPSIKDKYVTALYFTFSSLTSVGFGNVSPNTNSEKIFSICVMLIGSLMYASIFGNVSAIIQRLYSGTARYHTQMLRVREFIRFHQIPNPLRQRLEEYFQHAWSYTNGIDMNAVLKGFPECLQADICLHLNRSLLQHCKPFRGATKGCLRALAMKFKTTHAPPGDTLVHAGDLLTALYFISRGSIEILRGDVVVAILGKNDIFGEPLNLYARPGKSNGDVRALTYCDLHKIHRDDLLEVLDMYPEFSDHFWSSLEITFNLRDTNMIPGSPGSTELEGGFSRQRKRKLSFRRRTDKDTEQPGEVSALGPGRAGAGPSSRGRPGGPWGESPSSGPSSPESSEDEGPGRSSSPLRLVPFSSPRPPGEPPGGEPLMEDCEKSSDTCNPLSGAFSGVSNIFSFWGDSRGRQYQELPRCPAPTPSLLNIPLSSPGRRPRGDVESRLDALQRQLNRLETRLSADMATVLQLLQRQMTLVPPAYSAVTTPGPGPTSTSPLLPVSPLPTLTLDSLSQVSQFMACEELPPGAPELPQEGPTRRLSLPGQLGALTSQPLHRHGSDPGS
# IL-2 = IL-2 production in Jurkat cells; format: cell-based, human; conditions: Jurkat stimulated with anti-CD3/CD28, bead-to-cell ratio 1:4
# IKZF2 [2] = biological target: T1, IKZF2; test: IKZF2 FACS assay in primary human Tregs; format: cell-based; conditions: read-out: IKZF2 degradation Dmax in human Treg cells
# Summary of the method: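 Thawed human PBMCs were resuspended in RPMI with 10% FBS and 1% P/S. They were treated with test compound at 0.05 nM to 1 μM, with DMSO as vehicle control, for 3 or 6 h. IKZF2 in Treg cells was then assessed by FACS under a defined gating strategy.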
# T1 sequence (Q9UKS7 whole entry): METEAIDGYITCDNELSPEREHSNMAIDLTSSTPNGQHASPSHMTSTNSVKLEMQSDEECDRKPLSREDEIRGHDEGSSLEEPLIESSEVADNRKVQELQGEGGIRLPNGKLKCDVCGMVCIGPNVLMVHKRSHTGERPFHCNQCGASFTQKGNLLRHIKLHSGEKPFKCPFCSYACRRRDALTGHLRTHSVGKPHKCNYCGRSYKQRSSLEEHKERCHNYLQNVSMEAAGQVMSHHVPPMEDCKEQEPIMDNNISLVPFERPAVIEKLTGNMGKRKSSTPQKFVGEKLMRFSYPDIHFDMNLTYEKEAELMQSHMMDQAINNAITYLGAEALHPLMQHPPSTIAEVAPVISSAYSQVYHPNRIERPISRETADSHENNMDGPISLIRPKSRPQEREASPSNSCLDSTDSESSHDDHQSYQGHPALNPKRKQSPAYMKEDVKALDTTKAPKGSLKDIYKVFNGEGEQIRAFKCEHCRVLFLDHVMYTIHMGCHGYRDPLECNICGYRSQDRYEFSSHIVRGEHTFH
# T1 sequence (Q96SW2 whole entry): as the sequence (Q96SW2 whole entry partner) above
# T1 sequence (Q16531 whole entry partner): as the sequence (Q16531 whole entry partner) above
SMILES,Dmax (IKZF2 [1]),also measured
O=C1CCC(N2Cc3c(ccc4c3OCC43CCN(Cc4ccccc4)CC3)C2=O)C(=O)N1 (stereo not drawn) [Compound 5],–,AUC (PK study in mice): 1340 ng·h/mL; AUC (PK study in rats): 1170 ng·h/mL
O=C1CCC(N2Cc3c(ccc4c3OCC43CCC(Oc4ccccc4)CC3)C2=O)C(=O)N1 (stereo not drawn) [Compound 7],38%,–
O=C1CCC(N2Cc3c(ccc4c3OCC43CCN(Cc4ccccc4)C3)C2=O)C(=O)N1 (stereo not drawn) [Compound 8],33%,–
O=C1CCC(N2Cc3c(ccc4c3OCC43CCCN(Cc4ccccc4)CC3)C2=O)C(=O)N1 (stereo not drawn) [Compound 9],17%,–
O=C1CCC(N2Cc3c(ccc4c3OCCC43CCN(Cc4ccccc4)CC3)C2=O)C(=O)N1 (stereo not drawn) [Compound 10],39%,–
O=C1CCC(N2Cc3c(ccc4c3OCC43CCN(Cc4ccccc4)CC3(F)F)C2=O)C(=O)N1 (stereo not drawn) [Compound 12],68%,–
O=C1CCC(N2Cc3c(ccc4c3OCC43CCN(CC4CCCCC4)CC3)C2=O)C(=O)N1 (stereo not drawn) [Compound 13],69%,–
O=C1CCC(N2Cc3c(ccc4c3OCC43CCN(Cc4ccccn4)CC3)C2=O)C(=O)N1 (stereo not drawn) [Compound 14],64%,–
O=C1CCC(N2Cc3c(ccc4c3OCC43CCN(Cc4ccsc4)CC3)C2=O)C(=O)N1 (stereo not drawn) [Compound 15],84%,–
O=C1CCC(N2Cc3cc(C4CCN(Cc5ccccc5)CC4)ccc3C2=O)C(=O)N1 (stereo not drawn) [DKY709],73%,"time to reach maximal IKZF2 degradation (Dmax plateau) (IKZF2 [1]; IKZF2 HiBiT, HEK293): > 6 h; DC50 (IKZF2 [1]; read-out: IKZF2 degradation DC50, HiBiT, HEK293, 6 h): 1.5 nM; Dmax (SALL4; HEK293, read-out: SALL4 degradation Dmax): 55%; DC50 (SALL4; read-out: SALL4 degradation DC50, HiBiT, HEK293, 6 h): 4.9 nM; hERG inhibition IC30 (hERG channel): 3000 nM; IL-2 concentration in the supernatant (in words) (IL-2): increase in IL-2 concentration in the supernatant; Dmax (IKZF2 [2]): 73%"

# Source: paper PMC12046021 (Nature Communications, 2025)
